Measurements reported in ChEMBL document CHEMBL1275598, “In vitro activity of ceftaroline against community-associated methicillin-resistant, vancomycin-intermediate, vancomycin-resistant, and daptomycin-nonsusceptible Staphylococcus aureus isolates” (2010).
In brackets after ≈: the same amount, converted by molar mass. Several values for one entry are separate records, joined by “and”; a condition that tells them apart may be missing. Equal values may be shown once.

Experiments:
Assay type in all cases: functional
Staphylococcus aureus [1] = assay: Antimicrobial activity against vancomycin resistant Staphylococcus aureus VRS-1 expressing SCCmec type 2 element by microdilution method
In short: (§1)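 Broth microdilution per CLSI in cation-adjusted Mueller-Hinton broth. Antibiotic powders were reconstituted per CLSI. The MIC was read visually as the lowest drug concentration with no visible growth. S. aureus ATCC 29213 and E. faecalis ATCC 29212 served as control strains. VISA and VRSA isolates came from the NARSA program.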

Staphylococcus aureus [2] = assay: Bactericidal activity against daptomycin-nonsusceptible Staphylococcus aureus assessed as antibiotic concentration that reduced the number of viable cells by =>99.9% by colony count method
In short: (§2)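 MBC per CLSI guidelines. It was taken as the antibiotic concentration giving ≥99.9% reduction in viable cells, based on colony counts from the growth control well and rejection values from Pearson's tables.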

Staphylococcus aureus [3] = assay: Antimicrobial activity against vancomycin intermediate Staphylococcus aureus NRS-74 expressing SCCmec type 2 element by microdilution method
In short: (§3)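 MIC by broth microdilution in cation-adjusted Mueller-Hinton broth, following CLSI guidelines; antibiotic powders reconstituted per CLSI. Read visually as the lowest drug concentration well with no visible growth. S. aureus ATCC 29213 and E. faecalis ATCC 29212 served as control strains. CA-MRSA: hospital patients culture-positive within 48 h of admission. DNSSA: patient blood isolates. VISA: obtained from the NARSA program.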

Staphylococcus aureus [4] = assay: Antimicrobial activity against vancomycin intermediate Staphylococcus aureus NRS-402 expressing SCCmec type 2 element by microdilution method; in short: as §3
Staphylococcus aureus [5] = assay: Antimicrobial activity against vancomycin resistant Staphylococcus aureus VRS-8 expressing SCCmec element by microdilution method; in short: as §1
Staphylococcus aureus [6] = assay: Antimicrobial activity against vancomycin intermediate Staphylococcus aureus NRS-118 expressing SCCmec type 1 element by microdilution method; in short: as §3
Staphylococcus aureus [7] = assay: Antimicrobial activity against vancomycin resistant Staphylococcus aureus VRS-6 expressing SCCmec type 2 element by microdilution method; in short: as §1
Staphylococcus aureus [8] = assay: Antimicrobial activity against vancomycin intermediate Staphylococcus aureus NRS-18 expressing SCCmec type 2 element by microdilution method; in short: as §3
Staphylococcus aureus [9] = assay: Antimicrobial activity against daptomycin-nonsusceptible Staphylococcus aureus by microdilution method; in short: as §3
Staphylococcus aureus [10] = assay: Antimicrobial activity against methicillin-resistant Staphylococcus aureus
Staphylococcus aureus [11] = assay: Antimicrobial activity against vancomycin resistant Staphylococcus aureus VRS-10 expressing SCCmec type 2 element by microdilution method; in short: as §1
Staphylococcus aureus [12] = assay: Antimicrobial activity against vancomycin intermediate Staphylococcus aureus NRS-73 expressing SCCmec type 4d element by microdilution method; in short: as §3
Staphylococcus aureus [13] = assay: Antimicrobial activity against vancomycin intermediate Staphylococcus aureus NRS-403 expressing SCCmec type 2 element by microdilution method; in short: as §3
Staphylococcus aureus [14] = assay: Bactericidal activity against vancomycin-resistant Staphylococcus aureus assessed as antibiotic concentration that reduced the number of viable cells by =>99.9% by colony count method
In short: (§4)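 MBC per CLSI following microdilution in cation-adjusted Mueller-Hinton broth. Defined as the concentration giving ≥99.9% reduction in viable cells, judged from colony counts of the growth control well against Pearson rejection-value tables. CA-MRSA isolates were hospital patients' isolates with positive MRSA culture within 48 h of admission.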

Staphylococcus aureus [15] = assay: Bactericidal activity against community-acquired methicillin-resistant Staphylococcus aureus assessed as antibiotic concentration that reduced the number of viable cells by =>99.9% by colony count method; in short: as §4
Staphylococcus aureus [16] = assay: Antimicrobial activity against vancomycin intermediate Staphylococcus aureus NRS-3 expressing SCCmec type 2 element by microdilution method; in short: as §3
Staphylococcus aureus [17] = assay: Antimicrobial activity against vancomycin intermediate Staphylococcus aureus NRS-24 expressing SCCmec type 2 element by microdilution method; in short: as §3
Staphylococcus aureus [18] = assay: Antimicrobial activity against vancomycin intermediate Staphylococcus aureus NRS-404 expressing SCCmec type 2 element by microdilution method; in short: as §3
Staphylococcus aureus [19] = assay: Antimicrobial activity against vancomycin intermediate Staphylococcus aureus NRS-51 expressing SCCmec type 2 element by microdilution method; in short: as §3
Staphylococcus aureus [20] = assay: Antimicrobial activity against vancomycin resistant Staphylococcus aureus VRS-5 expressing SCCmec type 2 element by microdilution method; in short: as §1
Staphylococcus aureus [21] = assay: Antimicrobial activity against vancomycin resistant Staphylococcus aureus VRS-2 expressing SCCmec type 2 element by microdilution method; in short: as §1
Staphylococcus aureus [22] = assay: Antimicrobial activity against vancomycin intermediate Staphylococcus aureus NRS-4 expressing SCCmec type 2 element by microdilution method; in short: as §3
Staphylococcus aureus [23] = assay: Antimicrobial activity against community-acquired methicillin-resistant Staphylococcus aureus expressing SCCmec type 4a element by microdilution method; in short: as §3
Staphylococcus aureus [24] = assay: Antimicrobial activity against vancomycin resistant Staphylococcus aureus VRS-4 expressing SCCmec type 4 element by microdilution method; in short: as §1
Staphylococcus aureus [25] = assay: Antimicrobial activity against vancomycin intermediate Staphylococcus aureus NRS-26 expressing SCCmec type 2 element by microdilution method; in short: as §3
Staphylococcus aureus [26] = assay: Antimicrobial activity against vancomycin intermediate Staphylococcus aureus NRS-126 expressing SCCmec type 2 element by microdilution method; in short: as §3
Staphylococcus aureus [27] = assay: Antimicrobial activity against community-acquired methicillin-resistant Staphylococcus aureus expressing SCCmec type 2 element by microdilution method; in short: as §3
Staphylococcus aureus [28] = assay: Antimicrobial activity against vancomycin-intermediate Staphylococcus aureus by microdilution method; in short: as §1
Staphylococcus aureus [29] = assay: Bactericidal activity against vancomycin-intermediate Staphylococcus aureus assessed as antibiotic concentration that reduced the number of viable cells by =>99.9% by colony count method; in short: as §2
Staphylococcus aureus [30] = assay: Antimicrobial activity against vancomycin intermediate Staphylococcus aureus NRS-22 expressing SCCmec type 2 element by microdilution method; in short: as §3
Staphylococcus aureus [31] = assay: Antimicrobial activity against community-acquired methicillin-resistant Staphylococcus aureus expressing SCCmec type 4 element by microdilution method; in short: as §3
Staphylococcus aureus [32] = assay: Bactericidal activity against community-acquired methicillin-resistant Staphylococcus aureus expressing SCCmec type 4a element assessed as antibiotic concentration that reduced the number of viable cells by =>99.9% by colony count method; in short: as §4
Staphylococcus aureus [33] = assay: Antimicrobial activity against vancomycin resistant Staphylococcus aureus VRS-3 expressing SCCmec type 4 element by microdilution method; in short: as §1
Staphylococcus aureus [34] = assay: Antimicrobial activity against community-acquired methicillin-resistant Staphylococcus aureus by microdilution method; in short: as §3
Staphylococcus aureus [35] = assay: Bactericidal activity against community-acquired methicillin-resistant Staphylococcus aureus expressing SCCmec type 4 element assessed as antibiotic concentration that reduced the number of viable cells by =>99.9% by colony count method; in short: as §4
Staphylococcus aureus [36] = assay: Antimicrobial activity against vancomycin intermediate Staphylococcus aureus NRS-68 expressing SCCmec type 2 element by microdilution method; in short: as §3
Staphylococcus aureus [37] = assay: Antimicrobial activity against vancomycin resistant Staphylococcus aureus VRS-7 expressing SCCmec element by microdilution method; in short: as §1
Staphylococcus aureus [38] = assay: Antimicrobial activity against vancomycin resistant Staphylococcus aureus VRS-9 expressing SCCmec type 2 element by microdilution method; in short: as §1
Staphylococcus aureus [39] = assay: Antimicrobial activity against vancomycin intermediate Staphylococcus aureus NRS-76 expressing SCCmec type 2 element by microdilution method; in short: as §1
Staphylococcus aureus [40] = assay: Antimicrobial activity against vancomycin-resistant Staphylococcus aureus by microdilution method; in short: as §1
Staphylococcus aureus [41] = assay: Antimicrobial activity against vancomycin intermediate Staphylococcus aureus NRS-19 expressing SCCmec type 2 element by microdilution method; in short: as §3
Staphylococcus aureus [42] = assay: Antimicrobial activity against vancomycin intermediate Staphylococcus aureus NRS-23 expressing SCCmec type 2 element by microdilution method; in short: as §3
Staphylococcus aureus [43] = assay: Antimicrobial activity against vancomycin intermediate Staphylococcus aureus NRS-17 expressing SCCmec type 2 element by microdilution method; in short: as §3
Staphylococcus aureus [44] = assay: Antimicrobial activity against vancomycin intermediate Staphylococcus aureus NRS-27 expressing SCCmec type 2 element by microdilution method; in short: as §3

`CCO/N=C(\C(=O)N[C@@H]1C(=O)N2C(C(=O)[O-])=C(Sc3nc(-c4cc[n+](C)cc4)cs3)CS[C@H]12)c1nsc(NP(=O)(O)O)n1` [CEFTAROLINE FOSAMIL] was tested, and the MIC (Staphylococcus aureus [1]) was 1 µg/mL (≈ 1.46 µM), the MBC (Staphylococcus aureus [2]) was 0.74 µg/mL and 0.25 µg/mL and the MBC50 (Staphylococcus aureus [2]) was 1 µg/mL (≈ 1.46 µM). It also gave an MIC (Staphylococcus aureus [3]) of 0.25 µg/mL (≈ 0.365 µM), an MIC (Staphylococcus aureus [4]) of 0.5 µg/mL (≈ 0.73 µM) and an MIC (Staphylococcus aureus [5]) of 0.12 µg/mL (≈ 0.175 µM). It also gave an MIC (Staphylococcus aureus [6]) of 1 µg/mL (≈ 1.46 µM), an MIC (Staphylococcus aureus [7]) of 0.5 µg/mL (≈ 0.73 µM) and an MIC (Staphylococcus aureus [8]) of 0.5 µg/mL (≈ 0.73 µM). The MIC (Staphylococcus aureus [9]) was 0.55 µg/mL and 0.25 µg/mL, the MIC50 (Staphylococcus aureus [9]; Staphylococcus aureus) was 0.5 µg/mL (≈ 0.73 µM) and the MIC (Staphylococcus aureus [10]) was 0.12 µg/mL (≈ 0.175 µM). For the same compound, the MIC (Staphylococcus aureus [11]) was 0.5 µg/mL (≈ 0.73 µM), the MIC (Staphylococcus aureus [12]) was 0.5 µg/mL (≈ 0.73 µM) and the MIC (Staphylococcus aureus [13]) was 0.5 µg/mL (≈ 0.73 µM). The MBC50 (Staphylococcus aureus [14]) was 0.5 µg/mL (≈ 0.73 µM), the MBC (Staphylococcus aureus [14]; Staphylococcus aureus) was 0.12 µg/mL (≈ 0.175 µM) and the MBC50 (Staphylococcus aureus [15]) was 0.5 µg/mL (≈ 0.73 µM). It also gave an MBC (Staphylococcus aureus [15]; Staphylococcus aureus) of 0.25 µg/mL (≈ 0.365 µM), an MIC (Staphylococcus aureus [16]) of 1 µg/mL (≈ 1.46 µM) and an MIC (Staphylococcus aureus [17]) of 0.5 µg/mL (≈ 0.73 µM). It also gave an MIC (Staphylococcus aureus [18]) of 0.5 µg/mL (≈ 0.73 µM), an MIC (Staphylococcus aureus [19]) of 1 µg/mL (≈ 1.46 µM) and an MIC (Staphylococcus aureus [20]) of 0.5 µg/mL (≈ 0.73 µM). For the same compound, the MIC (Staphylococcus aureus [21]) was 0.5 µg/mL (≈ 0.73 µM), the MIC (Staphylococcus aureus [22]) was 0.5 µg/mL (≈ 0.73 µM) and the MIC90 (Staphylococcus aureus [23]) was 0.5 µg/mL (≈ 0.73 µM). The MIC (Staphylococcus aureus [24]) was 0.5 µg/mL (≈ 0.73 µM), the MIC (Staphylococcus aureus [25]) was 0.25 µg/mL (≈ 0.365 µM) and the MIC (Staphylococcus aureus [26]) was 1 µg/mL (≈ 1.46 µM). It also gave an MIC90 (Staphylococcus aureus [27]) of 1 µg/mL (≈ 1.46 µM), an MIC50 (Staphylococcus aureus [28]) of 0.5 µg/mL (≈ 0.73 µM) and an MIC90 (Staphylococcus aureus [28]) of 1 µg/mL (≈ 1.46 µM). It also gave an MBC50 (Staphylococcus aureus [29]) of 1 µg/mL (≈ 1.46 µM), an MBC90 (Staphylococcus aureus [29]) of 1 µg/mL (≈ 1.46 µM) and an MBC (Staphylococcus aureus [29]; Staphylococcus aureus) of 0.5 µg/mL (≈ 0.73 µM). The MIC (Staphylococcus aureus [30]) was 0.5 µg/mL (≈ 0.73 µM), the MIC90 (Staphylococcus aureus [31]) was 0.25 µg/mL (≈ 0.365 µM) and the MBC90 (Staphylococcus aureus [32]) was 0.5 µg/mL (≈ 0.73 µM). It also gave an MIC (Staphylococcus aureus [33]) of 0.5 µg/mL (≈ 0.73 µM), an MIC50 (Staphylococcus aureus [34]) of 0.5 µg/mL (≈ 0.73 µM) and an MIC90 (Staphylococcus aureus [34]) of 1 µg/mL (≈ 1.46 µM). The MBC90 (Staphylococcus aureus [35]) was 0.5 µg/mL (≈ 0.73 µM), the MIC (Staphylococcus aureus [36]) was 0.5 µg/mL (≈ 0.73 µM) and the MIC (Staphylococcus aureus [37]) was 0.12 µg/mL (≈ 0.175 µM). It also gave an MIC (Staphylococcus aureus [38]) of 0.25 µg/mL (≈ 0.365 µM), an MIC (Staphylococcus aureus [39]) of 0.25 µg/mL (≈ 0.365 µM) and an MIC50 (Staphylococcus aureus [40]) of 0.5 µg/mL (≈ 0.73 µM). For the same compound, the MIC90 (Staphylococcus aureus [40]) was 0.5 µg/mL (≈ 0.73 µM), the MIC (Staphylococcus aureus [41]) was 0.5 µg/mL (≈ 0.73 µM) and the MIC (Staphylococcus aureus [42]) was 0.5 µg/mL (≈ 0.73 µM). For the same compound, the MIC (Staphylococcus aureus [43]) was 0.5 µg/mL (≈ 0.73 µM) and the MIC (Staphylococcus aureus [44]) was 0.5 µg/mL (≈ 0.73 µM).
